ChEMBL document CHEMBL1144694, “Identification of 4-(4-aminopiperidin-1-yl)-7H-pyrrolo[2,3-d]pyrimidines as selective inhibitors of protein kinase B through fragment elaboration” (J Med Chem, 2008)

Legend:
[1] = target: RAC-beta serine/threonine-protein kinase (Homo sapiens, UniProt P31751); assay: Inhibition of PKBbeta recombinant by radiometric filter binding assay
[2] = Growth inhibition of human PC3M cells by SRB assay; assay type: functional, cell-based; settings: PC-3M
[3] = Inhibition of recombinant catalytic subunit PKA by radiometric filter binding assay
[4] = Growth inhibition of human U87MG cells by SRB assay; assay type: functional, cell-based, U-87MG ATCC; settings: U-87 MG
[5] = AUC in BALB/c mouse at 25 mg/kg, iv; assay type: ADME, organism-based; parameters: dose 25 mg/kg, route intravenous; settings: plasma
Procedure, shortened: (§1)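 Female BALB/c mice dosed at 25 mg kg^-1 intravenously or orally, compound in 10% DMSO 0.1% Tween-20 in saline. Plasma concentrations measured over time to derive T1/2, Tmax, Cmax, AUC, Vss and plasma clearance.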

[6] = target: T1, Ribosomal protein S6 kinase beta-1 (Homo sapiens, UniProt P23443); assay: Inhibition of p70S6K by radiometric filter binding assay
Procedure, shortened: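 IC50 for p70S6K kinase activity measured in a radiometric filter binding assay.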
Target sequence in this assay (P23443 whole entry): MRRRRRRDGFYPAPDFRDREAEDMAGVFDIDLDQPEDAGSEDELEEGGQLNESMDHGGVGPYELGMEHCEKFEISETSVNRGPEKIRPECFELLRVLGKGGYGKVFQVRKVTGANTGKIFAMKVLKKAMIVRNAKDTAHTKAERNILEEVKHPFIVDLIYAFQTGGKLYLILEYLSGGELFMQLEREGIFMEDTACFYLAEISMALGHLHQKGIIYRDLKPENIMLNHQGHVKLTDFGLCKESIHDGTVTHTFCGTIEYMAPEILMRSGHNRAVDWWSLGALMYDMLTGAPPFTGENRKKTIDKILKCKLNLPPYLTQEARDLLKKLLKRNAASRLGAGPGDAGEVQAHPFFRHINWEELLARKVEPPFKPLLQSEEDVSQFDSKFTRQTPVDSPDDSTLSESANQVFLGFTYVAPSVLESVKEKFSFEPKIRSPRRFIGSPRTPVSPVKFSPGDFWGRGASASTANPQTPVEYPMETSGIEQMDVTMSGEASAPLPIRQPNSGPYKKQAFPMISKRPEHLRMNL

Mus musculus [7] = assay: Half life in BALB/c mouse at 25 mg/kg, iv; assay type: ADME, organism-based; parameters: dose 25 mg/kg, route intravenous; settings: in vivo; procedure, shortened: as §1
[8] = Metabolic stability in BALB/c mouse liver microsomes at 10 uM after 30 mins; assay type: ADME, Microsome; settings: read-out: Stability
Procedure, shortened: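 Incubated at 10 µM for 30 min in mouse liver microsomes competent for phase I and phase II metabolism. Parent remaining quantified by LC-MS/MS, with metabolite identification.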

Mus musculus [9] = assay: Volume of distribution at steady state in BALB/c mouse at 25 mg/kg, iv; assay type: ADME, organism-based; parameters: dose 25 mg/kg, route intravenous; settings: in vivo; procedure, shortened: as §1
[10] = Tmax in BALB/c mouse at 25 mg/kg, po; assay type: ADME, organism-based; parameters: dose 25 mg/kg, route oral; settings: in vivo; procedure, shortened: as §1
[11] = Half life in BALB/c mouse at 25 mg/kg, po; assay type: ADME, organism-based; parameters: dose 25 mg/kg, route oral; settings: in vivo; procedure, shortened: as §1
[12] = Oral bioavailability in BALB/c mouse at 25 mg/kg; assay type: ADME, organism-based; settings: in vivo
[13] = Cmax in BALB/c mouse at 25 mg/kg, po; assay type: ADME, organism-based; parameters: dose 25 mg/kg, route oral; settings: in vivo; procedure, shortened: as §1
[14] = Cmax in BALB/c mouse at 25 mg/kg, iv; assay type: ADME, organism-based; parameters: dose 25 mg/kg, route intravenous; settings: in vivo; procedure, shortened: as §1
[15] = Tmax in BALB/c mouse at 25 mg/kg, iv; assay type: ADME, organism-based; parameters: dose 25 mg/kg, route intravenous; settings: in vivo; procedure, shortened: as §1
Mus musculus [16] = assay: Clearance in BALB/c mouse plasma at 25 mg/kg, iv; assay type: ADME, organism-based; parameters: dose 25 mg/kg, route intravenous; settings: in vivo; procedure, shortened: as §1
[17] = AUC in BALB/c mouse at 25 mg/kg, po; assay type: ADME, organism-based; parameters: dose 25 mg/kg, route oral; settings: plasma; procedure, shortened: as §1
[18] = Metabolic stability in human liver microsomes at 10 uM after 30 mins; assay type: ADME, Microsome; settings: read-out: Stability
Procedure, shortened: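 Human liver microsomes with cofactors for phase I metabolism, compound at 10 µM for 30 min. Percent parent remaining measured by LC-MS/MS.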

Plasma = assay: Drug level in BALB/c mouse plasma at 25 mg/kg, po; assay type: ADME, organism-based; parameters: dose 25 mg/kg, route oral; settings: in vivo; procedure, shortened: as §1
[19] = Selectivity for PKBbeta over PKA
[20] = target: Proto-oncogene tyrosine-protein kinase Src (Homo sapiens) (UniProt P12931); assay: Inhibition of SRC at 1 uM
Sequence of Proto-oncogene tyrosine-protein kinase Src (Homo sapiens) (P12931 2-536 limits assumed): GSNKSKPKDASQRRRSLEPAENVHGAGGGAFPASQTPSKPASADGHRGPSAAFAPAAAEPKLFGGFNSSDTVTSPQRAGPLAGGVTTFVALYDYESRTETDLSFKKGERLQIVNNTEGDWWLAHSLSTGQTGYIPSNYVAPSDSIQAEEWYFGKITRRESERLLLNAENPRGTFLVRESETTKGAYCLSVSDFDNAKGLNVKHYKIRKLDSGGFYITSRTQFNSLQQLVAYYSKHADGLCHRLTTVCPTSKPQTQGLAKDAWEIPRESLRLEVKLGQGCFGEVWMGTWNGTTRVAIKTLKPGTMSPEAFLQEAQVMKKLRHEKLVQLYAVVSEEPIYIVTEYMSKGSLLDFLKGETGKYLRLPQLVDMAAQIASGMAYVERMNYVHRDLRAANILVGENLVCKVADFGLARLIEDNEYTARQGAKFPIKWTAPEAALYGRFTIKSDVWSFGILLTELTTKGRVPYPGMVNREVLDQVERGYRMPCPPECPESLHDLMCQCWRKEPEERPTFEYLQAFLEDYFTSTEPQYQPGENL
Procedure, shortened: (§2)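 Screen against a panel of 21 kinases, percent inhibition at 1 µM compound.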

[21] = target: Rho-associated protein kinase 2 (Homo sapiens) (UniProt O75116); assay: Inhibition of ROCK2 at 1 uM; procedure, shortened: as §2
Sequence of Rho-associated protein kinase 2 (Homo sapiens) (O75116 whole entry, looked up): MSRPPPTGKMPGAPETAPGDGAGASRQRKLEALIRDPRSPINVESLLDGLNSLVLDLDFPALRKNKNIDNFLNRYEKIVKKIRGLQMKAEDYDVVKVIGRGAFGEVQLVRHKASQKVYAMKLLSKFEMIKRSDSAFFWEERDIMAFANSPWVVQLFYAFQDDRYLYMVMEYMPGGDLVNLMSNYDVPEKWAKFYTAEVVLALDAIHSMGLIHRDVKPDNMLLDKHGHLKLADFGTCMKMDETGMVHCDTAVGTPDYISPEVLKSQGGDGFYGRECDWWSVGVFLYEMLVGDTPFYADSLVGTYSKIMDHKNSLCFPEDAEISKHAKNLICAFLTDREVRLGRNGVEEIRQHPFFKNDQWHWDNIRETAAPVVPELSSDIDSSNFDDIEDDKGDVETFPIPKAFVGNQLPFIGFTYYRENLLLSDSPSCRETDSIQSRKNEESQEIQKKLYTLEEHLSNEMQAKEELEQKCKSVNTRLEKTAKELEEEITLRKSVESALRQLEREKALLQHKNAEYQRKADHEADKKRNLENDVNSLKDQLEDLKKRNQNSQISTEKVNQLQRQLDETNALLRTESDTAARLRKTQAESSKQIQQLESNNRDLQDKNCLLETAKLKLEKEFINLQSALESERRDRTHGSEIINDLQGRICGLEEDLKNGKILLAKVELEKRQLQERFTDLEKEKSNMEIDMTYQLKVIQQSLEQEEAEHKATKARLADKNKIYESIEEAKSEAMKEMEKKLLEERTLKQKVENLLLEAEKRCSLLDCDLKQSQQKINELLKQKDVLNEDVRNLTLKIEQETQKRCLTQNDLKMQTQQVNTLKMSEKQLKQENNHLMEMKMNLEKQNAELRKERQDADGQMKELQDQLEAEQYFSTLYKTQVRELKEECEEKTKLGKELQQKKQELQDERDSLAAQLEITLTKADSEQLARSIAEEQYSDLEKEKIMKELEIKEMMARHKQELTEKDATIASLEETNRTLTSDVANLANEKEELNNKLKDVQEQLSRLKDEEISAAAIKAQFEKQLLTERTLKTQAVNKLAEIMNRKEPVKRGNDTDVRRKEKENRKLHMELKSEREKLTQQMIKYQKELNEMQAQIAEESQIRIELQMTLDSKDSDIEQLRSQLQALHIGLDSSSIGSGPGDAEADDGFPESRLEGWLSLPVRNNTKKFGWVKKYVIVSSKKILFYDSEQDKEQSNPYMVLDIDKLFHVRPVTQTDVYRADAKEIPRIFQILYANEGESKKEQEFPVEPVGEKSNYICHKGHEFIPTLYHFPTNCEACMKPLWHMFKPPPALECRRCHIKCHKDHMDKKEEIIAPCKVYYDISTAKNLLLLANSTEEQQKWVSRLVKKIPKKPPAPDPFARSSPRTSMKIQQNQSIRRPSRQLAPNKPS

[22] = target: T1, Ribosomal protein S6 kinase beta-1; assay: Inhibition of p70S6K at 1 uM; procedure, shortened: as §2
Target sequence in this assay (P23443 whole entry, looked up): as the sequence (P23443 whole entry) above

[23] = Inhibition of PKC at 1 uM; procedure, shortened: as §2
[24] = target: Ribosomal protein S6 kinase alpha-2 (Homo sapiens) (UniProt Q15349); assay: Inhibition of RSK2 at 1 uM; procedure, shortened: as §2
Sequence of Ribosomal protein S6 kinase alpha-2 (Homo sapiens) (Q15349 whole entry): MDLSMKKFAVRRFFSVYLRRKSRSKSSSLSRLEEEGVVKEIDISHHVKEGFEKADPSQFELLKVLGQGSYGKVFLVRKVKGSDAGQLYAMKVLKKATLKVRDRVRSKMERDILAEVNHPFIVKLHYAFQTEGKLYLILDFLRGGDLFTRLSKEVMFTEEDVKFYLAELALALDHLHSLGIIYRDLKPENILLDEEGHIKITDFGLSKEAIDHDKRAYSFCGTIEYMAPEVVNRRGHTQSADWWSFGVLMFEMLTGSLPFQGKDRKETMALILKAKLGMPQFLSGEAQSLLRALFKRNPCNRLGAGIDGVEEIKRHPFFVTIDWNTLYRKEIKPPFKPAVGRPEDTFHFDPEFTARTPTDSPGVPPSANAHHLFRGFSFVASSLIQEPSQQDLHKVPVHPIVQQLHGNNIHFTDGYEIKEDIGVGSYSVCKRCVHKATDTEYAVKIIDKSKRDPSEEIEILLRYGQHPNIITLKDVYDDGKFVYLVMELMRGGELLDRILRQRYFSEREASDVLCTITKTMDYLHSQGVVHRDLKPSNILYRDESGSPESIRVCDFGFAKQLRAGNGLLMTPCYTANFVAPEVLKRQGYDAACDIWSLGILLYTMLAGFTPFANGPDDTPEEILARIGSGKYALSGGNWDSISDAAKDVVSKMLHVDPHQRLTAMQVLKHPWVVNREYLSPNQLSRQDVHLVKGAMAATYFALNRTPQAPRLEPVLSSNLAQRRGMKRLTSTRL

[25] = target: Serine/threonine-protein kinase Chk2 (Homo sapiens) (UniProt O96017); assay: Inhibition of CHK2 at 1 uM; procedure, shortened: as §2
[26] = target: Receptor-type tyrosine-protein kinase FLT3 (Homo sapiens) (UniProt P36888); assay: Inhibition of FLT3 at 1 uM; procedure, shortened: as §2
Sequence of Receptor-type tyrosine-protein kinase FLT3 (Homo sapiens) (P36888 whole entry): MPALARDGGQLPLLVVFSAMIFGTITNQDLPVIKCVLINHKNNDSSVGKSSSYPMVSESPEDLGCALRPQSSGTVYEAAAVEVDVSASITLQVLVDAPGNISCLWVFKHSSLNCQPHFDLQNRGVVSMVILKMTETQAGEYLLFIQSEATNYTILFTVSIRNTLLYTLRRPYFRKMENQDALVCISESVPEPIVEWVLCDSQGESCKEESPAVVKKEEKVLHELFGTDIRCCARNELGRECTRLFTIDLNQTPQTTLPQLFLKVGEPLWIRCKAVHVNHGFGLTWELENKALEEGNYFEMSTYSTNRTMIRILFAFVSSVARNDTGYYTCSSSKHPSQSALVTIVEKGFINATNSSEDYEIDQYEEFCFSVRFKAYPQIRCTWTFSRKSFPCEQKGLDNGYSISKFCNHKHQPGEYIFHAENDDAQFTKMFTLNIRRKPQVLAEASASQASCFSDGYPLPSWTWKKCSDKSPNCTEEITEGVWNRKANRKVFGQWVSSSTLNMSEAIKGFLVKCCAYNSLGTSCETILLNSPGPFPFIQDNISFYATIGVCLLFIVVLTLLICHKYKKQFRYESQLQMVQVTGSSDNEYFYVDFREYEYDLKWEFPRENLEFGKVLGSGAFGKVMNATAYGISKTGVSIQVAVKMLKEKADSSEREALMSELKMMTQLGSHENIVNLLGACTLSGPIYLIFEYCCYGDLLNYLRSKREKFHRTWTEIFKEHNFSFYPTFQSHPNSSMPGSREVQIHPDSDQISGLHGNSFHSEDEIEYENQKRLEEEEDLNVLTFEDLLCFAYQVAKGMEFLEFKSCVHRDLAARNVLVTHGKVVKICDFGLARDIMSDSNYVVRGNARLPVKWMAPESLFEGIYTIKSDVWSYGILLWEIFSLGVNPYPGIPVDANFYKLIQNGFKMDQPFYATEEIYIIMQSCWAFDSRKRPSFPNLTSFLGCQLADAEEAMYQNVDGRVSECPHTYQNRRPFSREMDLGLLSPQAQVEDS

[27] = target: T2, Serine/threonine-protein kinase Chk1 (Homo sapiens) (UniProt O14757); assay: Inhibition of CHK1 at 1 uM; procedure, shortened: as §2
T2 sequence (whole entry): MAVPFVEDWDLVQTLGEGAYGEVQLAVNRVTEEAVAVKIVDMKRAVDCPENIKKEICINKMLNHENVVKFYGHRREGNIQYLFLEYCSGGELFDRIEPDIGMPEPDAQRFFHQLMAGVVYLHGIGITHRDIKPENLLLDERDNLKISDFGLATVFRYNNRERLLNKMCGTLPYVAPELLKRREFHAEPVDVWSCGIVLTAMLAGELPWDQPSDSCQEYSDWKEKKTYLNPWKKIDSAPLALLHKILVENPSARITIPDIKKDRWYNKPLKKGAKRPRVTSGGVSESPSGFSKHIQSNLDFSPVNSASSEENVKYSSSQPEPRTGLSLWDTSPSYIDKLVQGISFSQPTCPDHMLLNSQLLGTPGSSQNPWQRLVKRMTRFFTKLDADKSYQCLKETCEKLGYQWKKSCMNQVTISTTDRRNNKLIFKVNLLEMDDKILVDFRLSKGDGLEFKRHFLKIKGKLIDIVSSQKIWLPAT

Sequence of RAC-beta serine/threonine-protein kinase (P31751 whole entry): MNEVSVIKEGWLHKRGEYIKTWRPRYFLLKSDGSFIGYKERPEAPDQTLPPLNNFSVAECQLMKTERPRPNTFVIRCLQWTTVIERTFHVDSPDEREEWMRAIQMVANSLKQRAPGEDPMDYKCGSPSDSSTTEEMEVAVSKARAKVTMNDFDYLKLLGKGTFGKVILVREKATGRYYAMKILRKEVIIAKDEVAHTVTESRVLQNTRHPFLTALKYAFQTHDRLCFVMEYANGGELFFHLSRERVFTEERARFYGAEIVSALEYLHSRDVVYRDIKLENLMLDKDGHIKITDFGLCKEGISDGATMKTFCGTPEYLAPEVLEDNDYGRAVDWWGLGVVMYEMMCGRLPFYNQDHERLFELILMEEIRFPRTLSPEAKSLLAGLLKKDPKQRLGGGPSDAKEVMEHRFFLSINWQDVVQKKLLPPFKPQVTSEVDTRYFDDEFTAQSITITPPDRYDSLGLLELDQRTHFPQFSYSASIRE

IC50 [1] [nM] | IC50 [3] [nM] | Compound | IC50 [2] [nM] | further results
880 | 1930 | NC1CCN(c2ccnc3[nH]ccc23)CC1 | 31000 | 
110000 |  | Cc1nc2ncnc(N3CCC(N)CC3)c2[nH]1 |  | 
16 | 3 | NCC1(c2ccc(Cl)cc2)CCN(c2ncnc3[nH]cnc23)CC1 | 5700 | 
920 | 2400 | NCC1CCN(c2ncnc3[nH]ncc23)CC1 | > 50000 | 
5 | 9 | NCC1(Cc2ccc(Cl)cc2)CCN(c2ncnc3[nH]ccc23)CC1 | 15000 | IC50 [4]: 4300 nM
71 | 27 | NC(c1ccc(Cl)cc1)C1CCN(c2ncnc3[nH]cnc23)CC1 (stereo not given) | 23000 | 
290 | 890 | NCC1CCN(c2ncnc3[nH]cnc23)CC1 | > 50000 | 
830 | 7300 | NC1CCN(c2ncnc3[nH]ncc23)CC1 | 38000 | 

The next lines start with the compound.

Compound | IC50 [1] [nM] | IC50 [3] [nM] | IC50 [2] [nM] | further results
c1nc(N2CCCCC2)c2nc[nH]c2n1 | 59000 |  |  | 
NCC1(c2ccc(Cl)cc2)CCN(c2ccnc3[nH]ccc23)CC1 | 25 | 3 | 16000 | 
NC(c1ccc(Cl)cc1)C1CCN(c2ccnc3[nH]ccc23)CC1 (stereo not given) | 12 | 3 | 5300 | IC50 [4]: 3500 nM
NC(c1ccccc1)C1CCN(c2ncnc3[nH]ccc23)CC1 (stereo not given) | 246 | 726 | 38000 | 
NC1(c2ccc(Cl)cc2)CCN(c2ncnc3[nH]ccc23)CC1 | 7 | 15 | 8000 | IC50 [4]: 4700 nM
NC1(Cc2ccc(Cl)cc2)CCN(c2ncnc3[nH]ccc23)CC1 |  |  | 12000 | AUC [5]: 4.62 µM·h; IC50 [6]: 120 nM; t1/2 (Mus musculus [7]): 57 min; remaining at 0.5 h, 10 µM [8]: 87%; Vdss (Mus musculus [9]): 0.25 L; Tmax [10]: 30 min; half-life [11]: 34.2 min; bioavailability [12]: 8.5%; Cmax [13]: 432 nM; IC50 [4]: 5000 nM; Cmax [14]: 6360 nM; Tmax [15]: 4.98 min; clearance (Mus musculus [16]): 0.325 L/h; AUC [17]: 0.392 µM·h; remaining at 0.5 h, 10 µM [18]: 79%; concentration (Plasma): 432 nM
NC1CCN(c2ncnc3[nH]ccc23)CC1 | 180 | 1550 | 48000 | 
NC1(Cc2ccc(Cl)cc2)CCN(c2ncnc3[nH]cnc23)CC1 | 25 | 286 | > 50000 | Selectivity ratio [19]: 11
O=S(=O)(NCCNC/C=C/c1ccc(Br)cc1)c1cccc2cnccc12 |  | 5300 | 18000 | 
NC(c1ccc(Cl)cc1)C1CCN(c2ncnc3[nH]ccc23)CC1 (stereo not given) | 25 | 54 | 7400 | IC50 [4]: 6000 nM
NCC1CCN(c2ncnc3[nH]ccc23)CC1 | 770 | 460 | 32000 | 
NC1(c2ccc(Cl)cc2)CCN(c2ncnc3[nH]cnc23)CC1 | 7 | 23 | > 50000 | 
NCC1(c2ccc(Cl)cc2)CCN(c2ncnc3[nH]ccc23)CC1 | 8 | 5 | 1000 | inhibition [20]: > 60%; inhibition [21]: > 60%; inhibition [22]: > 60%; inhibition [23]: > 60%; inhibition [24]: > 60%; IC50 [4]: 520 nM; inhibition [25]: > 60%; inhibition [26]: > 60%; inhibition [27]: > 60%
NC(=O)C1CCN(c2ncnc3[nH]cnc23)CC1 | 41000 |  |  | 
NCC1(Cc2ccc(Cl)cc2)CCN(c2ncnc3[nH]cnc23)CC1 | 3 | 7 | 20000 | 
